Measured values from ChEMBL document CHEMBL4257575, “Discovery of Novel Flavonoid Dimers To Reverse Multidrug Resistance Protein 1 (MRP1, ABCC1) Mediated Drug Resistance in Cancers Using a High Throughput Platform with "Click Chemistry"” (J Med Chem, 2018).

What follows are molecules tested against Multidrug resistance-associated protein 1 (Homo sapiens, UniProt P33527) (assay: Inhibition of MRP1 in human 2008/MRP1 cells assessed as potentiation of doxorubicin-induced cytotoxicity by measuring cell survival at 2 uM after 5 days by MTS assay relative to control). Conditions: 120 h.
Type: cell-based
In short: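 2008/MRP1 cells (retroviral human MRP1 transfectant; RPMI 1640, 10% FBS) at 4,000 per well, with 100 nM doxorubicin plus crude, unpurified click products in DMSO: 2 µM in the primary screen, 1 µM in the secondary. Incubated 5 days at 37 °C. MTS/PMS added for 2 h at 37 °C, absorbance read at 490 nm. % survival is relative to wells without DOX or product. Run in triplicate, at least three experiments.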

Chain of Multidrug resistance-associated protein 1 (P33527 whole entry): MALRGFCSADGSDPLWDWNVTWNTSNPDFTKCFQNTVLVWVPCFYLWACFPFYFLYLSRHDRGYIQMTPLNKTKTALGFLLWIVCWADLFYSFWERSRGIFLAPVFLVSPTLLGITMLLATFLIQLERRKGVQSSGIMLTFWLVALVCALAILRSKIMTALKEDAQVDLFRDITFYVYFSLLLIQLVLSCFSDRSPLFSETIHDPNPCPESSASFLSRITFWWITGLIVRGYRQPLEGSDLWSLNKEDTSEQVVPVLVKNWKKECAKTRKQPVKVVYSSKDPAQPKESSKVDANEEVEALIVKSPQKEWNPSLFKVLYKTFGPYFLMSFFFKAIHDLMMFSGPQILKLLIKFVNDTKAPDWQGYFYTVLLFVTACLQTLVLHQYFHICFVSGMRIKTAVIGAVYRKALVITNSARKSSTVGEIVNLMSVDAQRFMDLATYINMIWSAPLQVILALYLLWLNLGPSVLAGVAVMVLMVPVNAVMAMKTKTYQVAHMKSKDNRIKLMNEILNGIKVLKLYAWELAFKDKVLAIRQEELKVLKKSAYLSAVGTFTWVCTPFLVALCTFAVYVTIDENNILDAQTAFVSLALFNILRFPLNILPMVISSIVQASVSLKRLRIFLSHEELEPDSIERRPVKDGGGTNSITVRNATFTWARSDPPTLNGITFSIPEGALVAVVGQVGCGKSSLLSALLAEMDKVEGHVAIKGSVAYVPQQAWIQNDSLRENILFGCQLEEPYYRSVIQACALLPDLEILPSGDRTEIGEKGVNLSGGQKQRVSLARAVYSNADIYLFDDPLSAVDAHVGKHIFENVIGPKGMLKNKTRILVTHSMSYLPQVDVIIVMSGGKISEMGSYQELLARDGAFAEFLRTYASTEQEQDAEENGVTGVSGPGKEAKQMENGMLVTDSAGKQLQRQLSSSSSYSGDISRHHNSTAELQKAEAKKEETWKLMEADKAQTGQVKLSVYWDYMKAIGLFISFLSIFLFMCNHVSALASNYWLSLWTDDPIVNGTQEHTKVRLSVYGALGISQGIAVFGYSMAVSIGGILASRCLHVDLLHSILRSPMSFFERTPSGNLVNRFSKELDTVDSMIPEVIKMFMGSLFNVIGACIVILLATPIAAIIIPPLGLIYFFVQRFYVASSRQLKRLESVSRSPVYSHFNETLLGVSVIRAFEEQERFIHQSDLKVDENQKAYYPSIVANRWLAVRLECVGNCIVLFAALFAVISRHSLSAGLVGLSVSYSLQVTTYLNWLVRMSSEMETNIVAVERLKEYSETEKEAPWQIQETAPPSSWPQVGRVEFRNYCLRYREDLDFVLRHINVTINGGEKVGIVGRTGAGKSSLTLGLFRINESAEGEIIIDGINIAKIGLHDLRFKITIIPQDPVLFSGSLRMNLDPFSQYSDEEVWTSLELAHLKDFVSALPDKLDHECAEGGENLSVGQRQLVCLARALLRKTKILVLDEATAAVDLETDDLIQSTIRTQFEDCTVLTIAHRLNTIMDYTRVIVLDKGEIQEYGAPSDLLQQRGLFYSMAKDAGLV

| Structure (SMILES) | Survival |
| --- | --- |
| COc1cccc(COc2c(-c3ccc(OCCOCCn4cc(CNc5ccccc5)nn4)cc3)oc3ccccc3c2=O)c1 | 89% |
| COc1cccc(COc2c(-c3ccc(OCCOCCn4cc(CCCCOc5ccc(-c6cc(=O)c7cc(C)ccc7o6)cc5)nn4)cc3)oc3ccccc3c2=O)c1 | 78% |
| O=c1cc(-c2ccccc2)oc2cc(OCCOCCOCCn3cc(CN(Cc4cn(CCOCCOCCOc5ccc6c(=O)cc(-c7ccccc7)oc6c5)nn4)Cc4cn(CCOCCOCCOc5ccc6c(=O)cc(-c7ccccc7)oc6c5)nn4)nn3)ccc12 | 77% |
| C#CCNc1ccccc1 | 87% |
| Cc1ccc(C(=O)/C=C/c2ccc(OCCCCc3cn(CCOCCOCCOc4ccc(-c5cc(=O)c6cc(C)ccc6o5)cc4)nn3)cc2)c(O)c1 | 61% |
| O=C1c2ccccc2C(=O)N1CCc1cn(CCOCCOc2cccc(-c3oc4ccccc4c(=O)c3OCc3ccccc3)c2)nn1 | 62% |
| COc1cccc(COc2c(-c3ccc(OCCOCCn4cc(CN5CCN(Cc6cn(CCOCCOc7ccc(-c8oc9ccccc9c(=O)c8OCc8cccc(OC)c8)cc7)nn6)CC5)nn4)cc3)oc3ccccc3c2=O)c1 | 85% |
| O=C(/C=C/c1ccc(OCCCCc2cn(CCOCCOc3ccc(-c4cc(=O)c5cc(F)ccc5o4)cc3)nn2)cc1)c1ccc(F)cc1O | 70% |
| COc1cccc(COc2c(-c3ccc(OCCOCCn4cc(CN(CCOc5ccc6c(=O)cc(-c7ccccc7)oc6c5)Cc5ccccc5)nn4)cc3)oc3ccccc3c2=O)c1 | 79% |
| O=c1cc(-c2ccc(OCCOCCOCCn3cc(CN(Cc4cn(CCOCCOCCOc5ccc(-c6cc(=O)c7cc(F)ccc7o6)cc5)nn4)Cc4cn(CCOCCOCCOc5ccc(-c6cc(=O)c7cc(F)ccc7o6)cc5)nn4)nn3)cc2)oc2ccc(F)cc12 | 77% |
| C#CCCCCOc1ccc(-c2cc(=O)c3cc(C)ccc3o2)cc1 | 88% |
| Cc1ccc2oc(-c3ccc(OCCOCCOCCn4cc(CCCCOc5ccc(C=O)cc5)nn4)cc3)cc(=O)c2c1 | 72% |
| O=c1cc(-c2ccccc2)oc2cc(OCCCc3cn(CCOc4cccc5c(=O)cc(-c6ccccc6)oc45)nn3)ccc12 | 56% |
| O=c1c(OCc2ccccc2)c(-c2ccc(OCCOCCOCCn3cc(CN(Cc4ccccc4)Cc4cn(CCOCCOCCOc5ccc(-c6oc7ccccc7c(=O)c6OCc6ccccc6)cc5)nn4)nn3)cc2)oc2ccccc12 | 87% |
| [N-]=[N+]=NCCOCCOc1ccc2c(=O)cc(-c3ccccc3)oc2c1 | 91% |
| O=C1c2ccccc2C(=O)N1CCc1cn(CCOCCOc2ccc3c(=O)cc(-c4ccccc4)oc3c2)nn1 | 51% |
| COCOc1cc(OCc2ccccc2)c2c(=O)cc(-c3ccc(OCCCc4cn(CCOCCOCCOc5ccc(-c6cc(=O)c7ccccc7o6)cc5)nn4)cc3)oc2c1 | 66% |
| O=c1c(OCc2ccccc2)c(-c2cccc(OCCOCCn3cc(CNc4ccccc4)nn3)c2)oc2ccccc12 | 92% |
| COc1cccc(COc2c(-c3ccc(OCCOCCn4cc(CN(C)CCN(C)Cc5cn(CCOCCOc6ccc(-c7oc8ccccc8c(=O)c7OCc7cccc(OC)c7)cc6)nn5)nn4)cc3)oc3ccccc3c2=O)c1 | 64% |
| O=c1cc(-c2ccc(OCCOCCn3cc(CNc4ccccc4)nn3)cc2)oc2ccc(F)cc12 | 81% |
| O=C(/C=C/c1ccc(OCCCCc2cn(CCOCCOCCOc3ccc(-c4cc(=O)c5cc(F)ccc5o4)cc3)nn2)cc1)c1ccc(F)cc1O | 53% |
| COc1cccc(COc2c(-c3ccc(OCCOCCN=[N+]=[N-])cc3)oc3ccccc3c2=O)c1 | 57% |
| O=c1cc(-c2ccccc2)oc2cc(OCCOCCn3cc(CN4CCN(Cc5cn(CCOCCOc6ccc7oc(-c8ccccc8)cc(=O)c7c6)nn5)CC4)nn3)ccc12 | 99% |

| Structure (SMILES) | Survival |
| --- | --- |
| O=c1cc(-c2ccc(OCCOCCOCCn3cc(CCCCOc4ccc5c(=O)cc(-c6ccccc6)oc5c4)nn3)cc2)oc2ccccc12 | 57% |
| Cc1ccc2oc(-c3ccc(OCCCCc4cn(CCOCCOc5cccc(-c6oc7ccccc7c(=O)c6OCc6ccccc6)c5)nn4)cc3)cc(=O)c2c1 | 55% |
| Cc1ccc(C(=O)/C=C/c2ccc(OCCCCc3cn(CCOc4cccc5c(=O)cc(-c6ccccc6)oc45)nn3)cc2)c(O)c1 | 75% |
| O=c1c(OCc2ccccc2)c(-c2ccc(OCCOCCOCCn3cc(CN(Cc4cn(CCOCCOCCOc5ccc(-c6oc7ccccc7c(=O)c6OCc6ccccc6)cc5)nn4)Cc4cn(CCOCCOCCOc5ccc(-c6oc7ccccc7c(=O)c6OCc6ccccc6)cc5)nn4)nn3)cc2)oc2ccccc12 | 81% |
| O=c1[nH]c(-c2ccc(OCCCc3cn(CCOCCOc4ccc(-c5oc6ccccc6c(=O)c5OCc5ccccc5)cc4)nn3)cc2)nc2ccccc12 | 64% |
| [N-]=[N+]=NCCOCCOCCOc1ccc(-c2cc(=O)c3cc(F)ccc3o2)cc1 | 85% |
| O=c1cc(-c2ccc(OCCOCCOCCn3cc(CN(Cc4cn(CCOCCOCCOc5ccc(-c6cc(=O)c7ccccc7o6)cc5)nn4)Cc4cn(CCOCCOCCOc5ccc(-c6cc(=O)c7ccccc7o6)cc5)nn4)nn3)cc2)oc2ccccc12 | 77% |
| O=C(/C=C/c1ccc(OCCCCc2cn(CCOCCOCCOc3ccc(-c4cc(=O)c5ccccc5o4)cc3)nn2)cc1)c1ccccc1O | 65% |
| [N-]=[N+]=NCCOCCOc1cccc(-c2oc3ccccc3c(=O)c2OCc2ccccc2)c1 | 86% |
| O=c1c(OCc2ccccc2)c(-c2ccc(OCCOCCn3cc(CN4CCN(Cc5cn(CCOCCOc6ccc(-c7oc8ccccc8c(=O)c7OCc7ccccc7)cc6)nn5)CC4)nn3)cc2)oc2ccccc12 | 58% |
| C#CCN1CCN(CC#C)CC1 | 81% |
| O=c1cc(-c2ccccc2)oc2cc(OCCOCCn3cc(COCCOc4ccc5c(=O)cc(-c6ccccc6)oc5c4)nn3)ccc12 | 60% |
| O=c1cc(-c2ccccc2)oc2c(OCCn3cc(CNc4ccccc4)nn3)cccc12 | 85% |
| CN(CCN(C)Cc1cn(CCOCCOCCOc2ccc(-c3oc4ccccc4c(=O)c3OCc3ccccc3)cc2)nn1)Cc1cn(CCOCCOCCOc2ccc(-c3oc4ccccc4c(=O)c3OCc3ccccc3)cc2)nn1 | 84% |
| O=c1c(OCc2ccccc2)c(-c2ccc(OCCOCCn3cc(-c4ccc(-c5cn(CCOCCOc6ccc(-c7oc8ccccc8c(=O)c7OCc7ccccc7)cc6)nn5)cc4)nn3)cc2)oc2ccccc12 | 82% |
| CN(CCN(C)Cc1cn(CCOCCOc2ccc(-c3cc(=O)c4ccccc4o3)cc2)nn1)Cc1cn(CCOCCOc2ccc(-c3cc(=O)c4ccccc4o3)cc2)nn1 | 87% |
| C#CCCCCOc1ccc(C=O)cc1 | 86% |
| CN(CCN(C)Cc1cn(CCOCCOc2ccc(-c3oc4ccccc4c(=O)c3OCc3ccccc3)cc2)nn1)Cc1cn(CCOCCOc2ccc(-c3oc4ccccc4c(=O)c3OCc3ccccc3)cc2)nn1 | 76% |
| CN(CCN(C)Cc1cn(CCOCCOc2ccc(-c3cc(=O)c4cc(F)ccc4o3)cc2)nn1)Cc1cn(CCOCCOc2ccc(-c3cc(=O)c4cc(F)ccc4o3)cc2)nn1 | 73% |
| COCOc1cc(OCc2ccccc2)c2c(=O)cc(-c3ccc(OCCCc4cn(CCOCCOCCOc5ccc(-c6oc7ccccc7c(=O)c6OCc6ccccc6)cc5)nn4)cc3)oc2c1 | 89% |
| Cc1ccc(O)c(C(=O)/C=C/c2ccc(OCCCCc3cn(CCOCCOCCOc4ccc(-c5cc(=O)c6ccccc6o5)cc4)nn3)cc2)c1 | 70% |
| O=C(/C=C/c1ccc(OCCCCc2cn(CCOCCOc3ccc4c(=O)cc(-c5ccccc5)oc4c3)nn2)cc1)c1ccccc1O | 58% |
